Measurements taken from ChEMBL document CHEMBL4346674, “Structure-activity relationships and mechanistic studies of novel mitochondria-targeted, leishmanicidal derivatives of the 4-aminostyrylquinoline scaffold” (Eur J Med Chem, 2019).
Active and inactive are the calls of the source.

How the values were obtained:
Leishmania pifanoi [1] = test: Antileishmanial activity against Leishmania pifanoi […] axenic amastigotes incubated for 96 hrs by MTT assay; type: functional, organism-based
Outline: (§1)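 Parasites washed in HBSS-Glc and resuspended at 2×10^6 cells/ml in fresh growth medium with compound at 0.78-50.0 µM. Promastigotes grown in RPMI 1640-modified medium + 10% HIFCS, 72 h at 26 °C; axenic amastigotes in medium 199 + 20% HIFCS + 50 µg/ml hemin, 96 h at 32 °C. MTT 0.5 mg/ml for 2 h, formazan dissolved in SDS (5% final), absorbance 590 nm. Triplicates, ≥2 experiments, IC50 computed.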

J774 = test: Cytotoxicity against mouse J774 cells incubated for 48 hrs by MTT assay; type: cell-based; conditions: J774, 48 h
Outline: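 J774.1 cells grown in RPMI-1640 + 10% heat-inactivated FCS, 2 mM L-glutamine, penicillin-streptomycin, 37 °C, 5% CO2. Seeded at 10^5 cells/well and left overnight, then compound in fresh medium for 48 h. MTT 0.5 mg/ml final, 2 h; SDS 0.1% final, 2 h at 37 °C; read at 595 nm. Triplicate samples, ≥2 independent experiments; CC50 calculated.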

[2] = Selectivity index, ratio of IC50 for mouse J774 cells to IC50 for Leishmania pifanoi […] axenic amastigotes; type: toxicity; conditions: read-out: Ratio IC50
Leishmania donovani [3] = test: Antileishmanial activity against Leishmania donovani MHOM/SD/00/1S-2D promastigotes incubated for 72 hrs by MTT assay; type: functional, organism-based; outline: as §1
Leishmania donovani [4] = test: Antileishmanial activity against Leishmania donovani promastigotes harboring 3-Luc gene assessed as decrease in parasites viability using DMNEP-D-luciferin as substrate at 50 uM incubated for 10 mins by luminescence assay relative to control; type: functional
Outline: (§2)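 3-Luc L. donovani promastigotes, episomally expressing cytoplasmic firefly luciferase and grown at 26 °C in RPMI 1640-modified medium + 10% HIFCS with G-418 (30 µg/ml). Assay: cells at 20 × 10^6/ml in HBSS-Glc with caged DMNPE-luciferin (50 µM final). Compound added once luminescence plateaued; luminescence followed over time, expressed as % of value at addition (100%). Luciferase inhibition controls run.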

Leishmania donovani [5] = test: Induction of plasma membrane permeabilization in Leishmania donovani MHOM/SD/00/1S-2D promastigotes at 50 uM by sytox green-based fluorescence assay; type: functional, organism-based
Outline: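 Promastigotes at 20×10^6 cells/ml in HBSS-Glc with SYTOX Green 1.0 μM final. Compound added after a stable baseline; fluorescence rise (ex 504/em 524 nm) monitored. Values given as percent of full permeabilization by 0.1% Triton X-100.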

Leishmania pifanoi [6] = test: Antileishmanial activity against CFSE-labelled Leishmania pifanoi MHOM/VE/60/Ltrod axenic amastigotes infected in mouse peritoneal macrophage assessed as infection index at 10 uM incubated for 12 hrs by DAPI staining based confocal microscopic method (reference value: 5.3 +/- 2.5); type: functional
Leishmania donovani [7] = test: Antileishmanial activity against Leishmania donovani promastigotes harboring 3-Luc gene assessed as threshold concentration of compound using DMNEP-D-luciferin as substrate measured at < 5 mins by luminescence assay; type: functional; outline: as §2
Leishmania donovani [8] = test: Induction of mitochondrial dysfunction in Leishmania donovani MHOM/SD/00/1S-2D promastigotes as mitochondrial membrane potential at 50 uM incubated for 4 hrs by Rh123 staining based flow cytometry; type: functional, organism-based
Leishmania donovani [9] = test: Induction of mitochondrial dysfunction in Leishmania donovani MHOM/SD/00/1S-2D promastigotes as mitochondrial membrane potential at 25 uM incubated for 4 hrs by Rh123 staining based flow cytometry; type: functional, organism-based
[10] = Drug localization in mitochondria of Leishmania pifanoi MHOM/VE/60/Ltrod axenic amastigotes assessed as punctate pattern formation at 20 uM incubated for 1 hr by DAPI staining based confocal microscopic method; type: ADME
Outline: (§3)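 Living axenic amastigotes given compound 20 µM for 1 h at 32 °C, then DAPI 5 µg/ml for 30 min before confocal imaging. Compound ex 488/em 520 nm, DAPI ex 350/em 460 nm. For depolarized mitochondria, 1 mM KCN added 15 min before compound. For colocalization, MitoTracker Red 0.05 µM (10 min, 32 °C) preceded compound; overlap given as Pearson coefficient.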

[11] = Drug localization in KCN-induced depolarized Leishmania pifanoi MHOM/VE/60/Ltrod axenic amastigotes mitochondria at 20 uM pretreated with KCN for 15 mins followed by compound addition and measured at 1 hr by MitoTracker dye based confocal microscopic method; type: ADME; outline: as §3
Leishmania donovani [12] = test: Induction of morphological changes in Leishmania donovani MHOM/SD/00/1S-2D promastigotes assessed as swollen mitochondrion at 5 uM incubated for 12 hrs by TEM analysis; type: functional, organism-based
Outline: (§4)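 Promastigotes held in full growth medium with compound 5 μM for 12 h. Washed with HBSS, fixed in 5% glutaraldehyde, post-fixed with 2.5% OsO4 for 1 h, dehydrated through graded ethanol, treated with propylene oxide, embedded in Epon 812. Sections cut with a diamond knife and examined by transmission electron microscopy.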

Leishmania donovani [13] = test: Induction of cell cycle arrest in Leishmania donovani MHOM/SD/00/1S-2D promastigotes assessed as cell accumulation in subG1 phase at 20 uM incubated for 48 hrs by propidium iodide staining based flow cytometric analysis (RVb = 4.6%); type: functional
Leishmania donovani [14] = test: Induction apoptosis in Leishmania donovani MHOM/SD/00/1S-2D promastigotes at 20 uM incubated for 48 hrs by propidium iodide staining based flow cytometric analysis; type: functional, organism-based
Leishmania donovani [15] = test: Induction of morphological changes in Leishmania donovani MHOM/SD/00/1S-2D promastigotes assessed as strong vacuolization of the cytoplasm at 5 uM incubated for 12 hrs by TEM analysis; type: functional, organism-based; outline: as §4
Leishmania donovani [16] = test: Induction of morphological changes in Leishmania donovani MHOM/SD/00/1S-2D promastigotes assessed as appearance of distended acidocalcisomes at 5 uM incubated for 12 hrs by TEM analysis; type: functional, organism-based; outline: as §4
Leishmania donovani [17] = test: Induction of morphological damage in Leishmania donovani MHOM/SD/00/1S-2D promastigotes assessed as increase in intracellular acidic pH at 5 uM pretreated with acridine orange followed by compound addition and measured at 1 hr by acridine orange based confocal microscopic method; type: functional, organism-based
Outline: (§5)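 Promastigotes at 40×10^6 cells/ml loaded with acridine orange 2 μM (5 min, 26 °C), washed and readjusted to the same density. Kinetic fluorescence (ex 488/em 530 nm) followed after adding compound 5 μM once the signal was stable. For confocal imaging, loaded cells were given compound 5 μM for 1 h, washed and immobilized on hydrogel; imaged at ex 488/em 650 nm.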

Leishmania donovani [18] = test: Induction of morphological damage in Leishmania donovani MHOM/SD/00/1S-2D promastigotes assessed as increase in intracellular acidic pH at 5 uM pretreated with acridine orange followed by compound addition by acridine orange based fluorescence assay; type: functional, organism-based; outline: as §5
[19] = Inhibition of luciferase (unknown origin) at 50 uM
Leishmania donovani [20] = test: Induction of cell cycle arrest in Leishmania donovani MHOM/SD/00/1S-2D promastigotes assessed as cell accumulation in subG1 phase at 10 uM incubated for 48 hrs by propidium iodide staining based flow cytometric analysis (RVb = 4.6%); type: functional

Structure (SMILES)	IC50 (Leishmania pifanoi [1])	IC50 (J774)	selectivity ratio [2]	IC50 (Leishmania donovani [3])	Activity (Leishmania donovani [4])	Activity (Leishmania donovani [5])	further results
CC(=O)Nc1cc(/C=C/c2ccccc2)nc2ccccc12	9.5 µM	> 25 µM	> 2.6	–	–	–	–
O=C(CN1CCCC1)NCCNc1cc(/C=C/c2ccccc2)nc2ccccc12	0.9 µM	12.5 µM	13.9	2.1 µM	49.9%	inactive	–
O=C(CNc1ccc(Cl)cc1Cl)NCCCCNc1cc(/C=C/c2ccccc2)nc2ccccc12	12.3 µM	7.3 µM	0.6	2.1 µM	–	–	–
Cc1cc(N)c2ccccc2n1	> 50 µM	> 50 µM	–	10.9 µM	–	–	–
CC(C)(C)OC(=O)NCCNc1cc(/C=C/c2ccccc2)nc2ccccc12	4.3 µM	6.6 µM	1.5	0.45 µM	–	–	–
CCN(CC)Cc1cc(Nc2cc(/C=C/c3ccccc3)nc3ccccc23)ccc1O	9 µM	37 µM	4.1	9.6 µM	81.8%	–	–
NCCCCNc1cc(/C=C/c2ccccc2)nc2ccccc12	> 25 µM	6.6 µM	< 0.3	0.44 µM	–	–	–
NCCNc1cc(/C=C/c2ccccc2)nc2ccccc12	> 50 µM	4.6 µM	< 0.1	2.4 µM	–	–	–
CN1CCN(CC(=O)NCCNc2cc(/C=C/c3ccccc3)nc3ccccc23)CC1	3.5 µM	34 µM	9.7	3.5 µM	78.5%	inactive	–
CC(=O)N(C(C)=O)c1cc(/C=C/c2ccccc2)nc2ccccc12	13.4 µM	> 25 µM	> 1.86	35.1 µM	–	–	–
O=C(CN1CCOCC1)NCCNc1cc(/C=C/c2ccccc2)nc2ccccc12	> 25 µM	> 50 µM	–	1.3 µM	79.8%	inactive	–
CCN(CC)CC(=O)NCCNc1cc(/C=C/c2ccccc2)nc2ccccc12	0.9 µM	0.7 µM	0.8	1.6 µM	43.2%	inactive	–
O=C(CN1CCN(c2ccccc2)CC1)NCCNc1cc(/C=C/c2ccccc2)nc2ccccc12	1.5 µM	4.5 µM	3	2.1 µM	–	–	–
O=C(CNc1ccccc1)NCCNc1cc(/C=C/c2ccccc2)nc2ccccc12	4.3 µM	7.8 µM	1.8	3.3 µM	–	–	–
CN(C)CC(=O)NCCNc1cc(/C=C/c2ccccc2)nc2ccccc12	1.1 µM	15 µM	13.6	1.6 µM	62.7%	inactive	–
CCOCC(=O)NCCCCNc1cc(/C=C/c2ccccc2)nc2ccccc12	4.5 µM	7.2 µM	1.6	1.06 µM	–	inactive	–
CCOCC(=O)NCCNc1cc(/C=C/c2ccccc2)nc2ccccc12	1.6 µM	22.2 µM	13.8	3.4 µM	16.7%	inactive	Activity_index (Leishmania pifanoi [6]): 1.6; Activity (Leishmania donovani [7]): 3.12 µM; Activity (Leishmania donovani [8]): Active; Activity (Leishmania donovani [9]): Active; Drug uptake [10]: Active; Drug uptake [11]: Active; Activity (Leishmania donovani [12]): Active; Activity (Leishmania donovani [13]): 4.3%; Activity (Leishmania donovani [14]): inactive; Activity (Leishmania donovani [15]): Active; Activity (Leishmania donovani [16]): Active; Activity (Leishmania donovani [17]): Active; Activity (Leishmania donovani [18]): Active; inhibition [19]: < 2%
C(=C\c1cc(-c2c[nH]c3ccccc23)c2ccccc2n1)/c1ccccc1	1 µM	4.1 µM	4.1	1.5 µM	64.6%	–	–
Nc1cc(/C=C/c2ccccc2)nc2ccccc12	8.9 µM	4.4 µM	0.5	0.5 µM	–	–	–
O=C(CN1CCCC1)NCCCCNc1cc(/C=C/c2ccccc2)nc2ccccc12	5.3 µM	7.1 µM	1.4	0.2 µM	23.3%	inactive	Activity (Leishmania donovani [8]): Active; Activity (Leishmania donovani [9]): Active
O=C(CNc1ccc(Cl)cc1Cl)NCCNc1cc(/C=C/c2ccccc2)nc2ccccc12	1.2 µM	> 50 µM	> 41.6	8.4 µM	–	–	–
C(=C\c1ccc2ccccc2n1)/c1ccccc1	> 50 µM	> 50 µM	–	> 50 µM	–	–	Activity (Leishmania donovani [17]): inactive; Activity (Leishmania donovani [18]): inactive
O=C(CN1CCCCC1)NCCNc1cc(/C=C/c2ccccc2)nc2ccccc12	1.2 µM	4.7 µM	3.4	2.1 µM	46.4%	inactive	Activity (Leishmania donovani [8]): Active; Activity (Leishmania donovani [9]): Active
CC(C)(C)OC(=O)NCCCCNc1cc(/C=C/c2ccccc2)nc2ccccc12	4.9 µM	3.7 µM	0.8	0.56 µM	–	–	–
COc1ccc2nc(C)cc(Nc3ccc(Oc4ccc(Cl)c5ccccc45)c(Cl)c3)c2c1	6.2 µM	> 50 µM	> 8.1	4.4 µM	–	–	Activity (Leishmania donovani [20]): 22.5%
O=C(CNc1ccccc1)NCCCCNc1cc(/C=C/c2ccccc2)nc2ccccc12	6.9 µM	3.3 µM	0.48	1.6 µM	–	–	–
